A selection: hits, their analogues and other compounds. The true share with any hit is near 0.7%.
FXN GAA850 act – increases GAA850 frataxin promoter reporter activity; actives 0.56% (n = 360,000); AID 540364; HEK293 lucGAA850 FXN promoter luciferase reporter, 24 h; percent of 10 µM SAHA response; activation, % at 6 µM;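 active = activation above the average of all compounds screened plus 3 SD, cutoff fixed separately per campaign, cut at about 7.5% in these data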
proCasp3 act – activators of human procaspase-3; P42574; activation, % at 8.5 µM; actives 0.11% (n = 330,000); recombinant procaspase-3 D3A, Ac-DEVD-pNA absorbance 405 nm;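 active = activation above the mean of all tested compounds plus 3 SD, cut at about 21% in these data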
Target sequence (P42574 whole entry D9A/D28A/D175A): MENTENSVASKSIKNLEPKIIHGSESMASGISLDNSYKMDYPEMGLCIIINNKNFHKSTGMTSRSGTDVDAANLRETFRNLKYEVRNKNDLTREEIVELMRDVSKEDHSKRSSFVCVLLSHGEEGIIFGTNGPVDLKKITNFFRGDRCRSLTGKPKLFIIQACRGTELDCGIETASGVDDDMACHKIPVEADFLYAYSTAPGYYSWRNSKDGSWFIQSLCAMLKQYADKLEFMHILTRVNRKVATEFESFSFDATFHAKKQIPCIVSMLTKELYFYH
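assay system = Procaspase-3 D3A mutant | signal = absorbance at 405 nm, 0 and 120 min | times = 1 h preincubation plus 2 h reaction at 25 °C | repeats = single replicate | read-out = % activation between DMSO and enzyme-spiked controls | medium = Zinc-free HEPES saline buffer with Triton X-100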
procasp7 counter – counter-screen for procaspase-3 activators: activators of human procaspase-7 | P55210 | recombinant procaspase-7, Ac-DEVD-pNA absorbance 405 nm; D23A/D198A/D206A triple mutant, cannot self-cleave; scale: DMSO 0, 5 µM enzyme 100 | activation, % at 8.5 µM | actives 0.093% (n = 330,000) | AID 463210;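 active = percent activation above the screen-wide mean plus 3 SD, cut at about 25% in these data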
Target sequence (P55210 whole entry D23A/D198A/D206A): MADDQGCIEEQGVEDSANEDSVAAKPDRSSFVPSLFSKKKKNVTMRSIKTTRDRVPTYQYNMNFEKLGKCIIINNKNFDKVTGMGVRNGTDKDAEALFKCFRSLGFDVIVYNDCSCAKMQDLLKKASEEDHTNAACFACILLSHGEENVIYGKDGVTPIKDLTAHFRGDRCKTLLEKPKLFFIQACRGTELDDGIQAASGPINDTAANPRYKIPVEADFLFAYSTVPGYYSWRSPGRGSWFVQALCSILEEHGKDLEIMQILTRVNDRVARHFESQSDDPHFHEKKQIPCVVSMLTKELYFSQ
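Assay system – Uncleavable procaspase-7 mutant enzyme · Quantity – 2 µM procaspase-7 mutant as dispensed · Times – 1 h preincubation, 2 h reaction · Dosing – single nominal 8.5 µM compound dose, 0.8% DMSO final · Buffer or medium – Zinc-free 50 mM HEPES buffer, pH 7.4, with NaCl and Triton X-100 · Detection – Epi-absorbance of released pNA at 405 nm, two timepoints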
GAA30 counter – activates GAA30 frataxin promoter, counter-screen for GAA850 activators; HEK293 lucGAA30 FXN promoter luciferase, 24 h; DMSO = 0%, 5 µM ipriflavone = 100%; actives 66% (n = 1,900); shares compounds with FXN GAA850 act; activation, % at 6 µM;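 active = mean activation above the mean of solvent-only control wells plus 3 SD, cut at about 22% in these data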;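 note: counterscreen of GAA850 promoter hits where activity marks nonselective or luminescence artifacts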
GAA850 confirm – confirmation of GAA850 frataxin (FXN) promoter activators; actives 86% (n = 1,900); activation, % at 6 µM; HEK293 lucGAA850 FXN promoter luciferase reporter, 24 h; 100% = activation by SAHA; shares compounds with FXN GAA850 act;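 active = mean activation above a set limit taken from the primary screen, cut at about 8% in these data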
Large screens that a line does not name were inactive (follow-up assays come after a bar, where shown).

O=S(=O)(NCc1ccccn1)c1cc(Cl)ccc1Cl	none
CC(C)C[C@H](NC(=O)[C@H](Cc1ccccc1)n1c(=O)[nH]c2ccccc2c1=O)C(=O)N1CCC[C@H]1C(=O)O	none
COc1ccc(N(C(=O)c2csnn2)C(C(=O)NC2CCCC2)c2ccccc2)cc1 (stereo unspecified)	none
NC(Cc1ccccc1)c1csc(NC(=O)Nc2ccccc2Oc2ccccc2)n1 (stereo unspecified)	none (no result: proCasp3 act, procasp7 counter)
COc1cccc(CN2CC(C(=O)NC3CCC3)CCC2=O)c1 (stereo unspecified)	none
NC(Cc1ccc(C(F)(F)F)cc1)c1csc(NC(=O)Nc2ccccc2Oc2ccccc2)n1 (stereo unspecified)	FXN GAA850 act 12 (no result: proCasp3 act, procasp7 counter) | GAA30 counter inactive | GAA850 confirm 8.2
C[C@@H]1CN([C@H](C)CO)S(=O)(=O)c2ccc(Br)cc2O[C@@H]1CN(C)Cc1ccc(C(=O)O)cc1	none (no result: proCasp3 act, procasp7 counter)
O=C(N/N=C/C=C/c1ccco1)c1cnccn1	none
COc1ccc(C2=Nn3c(nnc3-c3ccccc3OC)SC2)cc1OC	none
O=C(Nc1ccc(-c2nc3ccc(NC(=O)c4cccs4)cc3[nH]2)cc1)c1cccs1	FXN GAA850 act 15 | GAA30 counter inactive | GAA850 confirm 32
CCOc1ccc(S(=O)(=O)NCCC(=O)NCC2(N3CCCCC3)CCCCC2)cc1	none
Nc1nc(SCC(=O)c2c(N)n(Cc3ccccc3)c(=O)[nH]c2=O)n[nH]1	none
CCOC(=O)c1c(NC(=O)CSc2c[nH]c3ccccc23)sc2c1CCCC2	none
COc1ccc(C=NNC(=S)NN=Cc2ccc(OC)c(OC)c2)cc1OC	FXN GAA850 act 8.7 (no result: proCasp3 act, procasp7 counter) | GAA30 counter 87.2 | GAA850 confirm 30.5
COc1ccc(OCCSc2nc(N)cc(N)n2)cc1	none
C[C@@H]1CN([C@H](C)CO)S(=O)(=O)c2ccc(Br)cc2O[C@@H]1CN(C)Cc1ccc(-c2ccccc2)cc1	FXN GAA850 act 14 (no result: proCasp3 act, procasp7 counter) | GAA30 counter 24 | GAA850 confirm 11
COc1cccc(NC(=O)CNC(=O)c2ccccc2)c1	none
Fc1ccc(N2CCN(c3cnc4ccccc4n3)CC2)cc1	FXN GAA850 act 7.9 | GAA30 counter 106 | GAA850 confirm 41
O=C(Nc1ccccc1)Nc1ccno1	none
Cc1ccc(-n2c(C)nn(CCOc3ccccc3)c2=O)cc1	FXN GAA850 act 9.3 | GAA30 counter 98.3 | GAA850 confirm 27.1
Cc1cc(C)nc(SCc2csc(N)n2)n1	none
COc1ccc(CC(N)c2csc(NC(=O)Nc3ccccc3Cc3ccccc3)n2)cc1 (stereo unspecified)	FXN GAA850 act 15 (no result: proCasp3 act, procasp7 counter) | GAA30 counter inactive | GAA850 confirm 7.7
COC(=O)C1=C(C)N(C)C(=O)NC1c1cc(Cl)cc(Cl)c1OC (stereo unspecified)	none
COc1ccc(-n2c(=S)[nH]c3cc(C(=O)Nc4ccc(OC)c(OC)c4)ccc3c2=O)cc1	FXN GAA850 act 11 | GAA30 counter inactive | GAA850 confirm inactive
O=C(Nc1ccccc1F)C1CCN(S(=O)(=O)c2cccnc2)CC1	none
CC[C@@]1(C(=O)OC)N[C@H](CN(C)C(=O)Nc2ccc(Cl)cc2)[C@@H]2C(=O)N(C)C(=O)[C@@H]21	none
C#CCNC(=O)C1=C[C@@H](c2ccc(C#C)cc2)C[C@@H](OCc2ccc(CO)cc2)O1	none
C=CCNc1ncnc2c1ncn2[C@H]1CN(Cc2ccco2)C[C@@H](CO)O1	none (no result: proCasp3 act, procasp7 counter)
Cc1ccc(-n2nc3ccc(NC(=O)C(C)C)cc3n2)cc1	FXN GAA850 act 7.9 | GAA30 counter 106.1 | GAA850 confirm 37.5
Cc1cc(NC(=O)C(C)SCC(=O)Nc2nc3c(F)cc(F)cc3s2)no1 (stereo unspecified)	none
N/C(=N\OC(=O)c1cccs1)c1cccc(Br)c1	FXN GAA850 act 8.0 | GAA30 counter 57 | GAA850 confirm inactive
Cc1ccc2c(c1)c(N=Nc1cccc(C(=O)O)c1)c(O)n2C	none
O=C(CSC(=S)N1CCSCC1)c1ccc(Cl)cc1	FXN GAA850 act 9.8 | GAA30 counter 114 | GAA850 confirm 42
CON(C)c1nc(OCCNC(=O)OCc2ccc(Cl)cc2C)nc(N(C)C)n1	FXN GAA850 act 12 | GAA30 counter inactive | GAA850 confirm inactive
c1ccc(N2CCN(c3cnc4ccccc4n3)CC2)cc1	none
COc1ccc(C=NNC(=S)Nc2ccc(F)cc2)cc1OC	none (no result: proCasp3 act, procasp7 counter)
COc1ccc(-c2cnnc(N/N=C/c3ccc(O)c(O)c3)n2)cc1	none
N/C(=N\OC(=O)c1cccs1)c1ccccc1	FXN GAA850 act 7.7 | GAA30 counter 99 | GAA850 confirm 28
CC(Sc1nc2ncc(Cl)cc2[nH]1)C(=O)Nc1ccc(C(N)=O)cc1 (stereo unspecified)	none
CCCSc1nnc(-c2ccccc2N)c(=O)[nH]1	FXN GAA850 act 10.7 | GAA30 counter 90.1 | GAA850 confirm 27.8
O=C(Oc1ccc(/C=N/NC(=O)c2ccccn2)cc1)c1ccc(Br)cc1	none
CC[C@]1(C(=O)OC)[C@H]2C(=O)N(Cc3ccccc3)C(=O)[C@H]2[C@H]2CN=C(SCc3ccc(C)cc3)N21	FXN GAA850 act 13 | GAA30 counter 34 | GAA850 confirm 14
O=S1(=O)CCN(C(CCO)c2cccc(C(F)(F)F)c2)CC1 (stereo unspecified)	none
CSc1nnc(SCC#N)s1	none
Cc1ccn2cc(-c3ccc(O)c(O)c3)nc2c1	FXN GAA850 act 11.0 | GAA30 counter 127.2 | GAA850 confirm 47.7
NC(N)=N/N=C/c1ccccc1OC(F)F	none
COc1cccc(CNS(=O)(=O)c2c(C)nc3sccn3c2=O)c1	none
Cc1ccc(N(CC(O)Cn2c3ccccc3c3ccccc32)S(C)(=O)=O)cc1 (stereo unspecified)	none
CCOC(=O)Cc1csc(NC(=O)NC2(C(F)(F)F)Oc3ccc(Cl)cc3O2)n1 (stereo unspecified)	FXN GAA850 act 8.5 | GAA30 counter 44 | GAA850 confirm 17
CNC(=O)c1c(Cl)cnn1-c1ccc(C)cc1	none
CN(C)/C=N/NC(=O)c1ccccc1	none
Cc1c(C(=O)NCc2ccc(Cl)c(Cl)c2)sc(=O)n1Cc1cccc(F)c1	none (no result: proCasp3 act, procasp7 counter)
Cc1nc(Nc2ccccc2)sc1C(=O)c1ccccc1	none
CCOC(=O)c1ccccc1NC(=O)CSC(C)C(=O)Nc1cc(C)on1 (stereo unspecified)	none
O=C(N/N=C/c1ccc(OC(=O)c2ccco2)cc1)c1ccccn1	FXN GAA850 act 7.8 | GAA30 counter 115 | GAA850 confirm 33
O=C(NCc1cccnc1)Nc1cccc(Cl)c1Cl	none
O=C(Nc1ncnc2sc3c(c12)CCCC3)c1ccncc1	none
COC(=O)C1=C(C)N(C)C(=O)NC1c1cc(Cl)c(O)c(OC)c1 (stereo unspecified)	FXN GAA850 act 7.8 | GAA30 counter inactive | GAA850 confirm 12
CN(CC(=O)Nc1ccc(Cl)c(C(F)(F)F)c1)C(=O)CCCNC(=O)c1ccc(Cl)cc1	FXN GAA850 act 14.8 | GAA30 counter 65.4 | GAA850 confirm 25.9
Cc1ccc(N(CC(=O)N2CCCC2)S(C)(=O)=O)c(C)c1	none
